Data on 20 compounds can be found in ChEMBL document CHEMBL1126631, “Synthesis and biological activities of angiotensin II, Sarilesin, and Sarmesin analogues containing Aze or Pip at position 7” (J Med Chem, 1993).

The structures appear in SMILES notation.

The target of the first assay is T1, Angiotensin II receptor (Rattus norvegicus, UniProt P29089+P25095+P35351).
T1 sequence (P29089 whole entry): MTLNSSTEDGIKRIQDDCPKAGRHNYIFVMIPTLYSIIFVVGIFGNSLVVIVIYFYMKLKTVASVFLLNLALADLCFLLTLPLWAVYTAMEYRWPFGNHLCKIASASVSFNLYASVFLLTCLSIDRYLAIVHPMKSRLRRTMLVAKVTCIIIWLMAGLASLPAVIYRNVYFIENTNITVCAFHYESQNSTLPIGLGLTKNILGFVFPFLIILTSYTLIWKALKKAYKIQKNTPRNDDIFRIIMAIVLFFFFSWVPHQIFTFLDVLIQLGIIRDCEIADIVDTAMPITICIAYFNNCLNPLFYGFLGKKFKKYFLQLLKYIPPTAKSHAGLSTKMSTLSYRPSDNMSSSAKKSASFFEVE
T1 sequence (P25095 whole entry): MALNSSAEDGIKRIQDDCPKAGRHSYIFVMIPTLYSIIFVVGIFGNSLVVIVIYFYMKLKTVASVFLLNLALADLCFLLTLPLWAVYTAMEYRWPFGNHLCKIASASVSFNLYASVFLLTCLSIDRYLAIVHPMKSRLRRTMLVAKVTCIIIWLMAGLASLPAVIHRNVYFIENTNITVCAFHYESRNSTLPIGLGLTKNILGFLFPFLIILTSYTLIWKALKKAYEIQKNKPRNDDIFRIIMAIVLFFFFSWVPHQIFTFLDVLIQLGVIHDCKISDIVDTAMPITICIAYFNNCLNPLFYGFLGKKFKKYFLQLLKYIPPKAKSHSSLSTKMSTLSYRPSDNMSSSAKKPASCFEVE
T1 sequence (P35351 whole entry): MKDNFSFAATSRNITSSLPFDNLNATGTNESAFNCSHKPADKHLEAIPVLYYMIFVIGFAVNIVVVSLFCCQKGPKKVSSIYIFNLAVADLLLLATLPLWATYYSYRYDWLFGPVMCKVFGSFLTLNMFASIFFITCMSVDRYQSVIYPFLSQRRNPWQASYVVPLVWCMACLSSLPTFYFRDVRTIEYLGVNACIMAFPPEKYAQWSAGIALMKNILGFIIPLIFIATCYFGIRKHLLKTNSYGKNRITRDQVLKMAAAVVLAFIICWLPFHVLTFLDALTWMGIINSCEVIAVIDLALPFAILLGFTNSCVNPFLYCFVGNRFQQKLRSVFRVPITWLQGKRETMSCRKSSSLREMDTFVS
Kind of assay: Antagonistic activity (pA2) was determined as the negative logarithm of the concentration required to reduce the response to an EC50 dose of ANG II to the response to half the EC50. The format is functional. Put shortly:
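Isolated uterine horns (defatted) from diethylstilbestrol-primed virgin Sprague–Dawley rats (150–250 g), held under 1-g tension in a 3-mL bath of 150 mM NaCl, 5.6 mM KCl, 0.18 mM NaHCO3, 1.4 mM glucose, pH 7.0, oxygenated. Isotonic contractions recorded. Human ANGII as standard; values are means of the stated number of experiments.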
For orientation: pA2 means the negative logarithm of the molar antagonist concentration that doubles the agonist concentration needed for the same response. A higher pA2 goes with higher antagonist potency. In turn, `CC[C@H](C)[C@H](NC(=O)[C@H](Cc1ccc(OC)cc1)NC(=O)[C@@H](NC(=O)[C@@H](N)CCCN=C(N)N)C(C)C)C(=O)N[C@@H](Cc1c[nH]cn1)C(=O)N1CC[C@H]1C(=O)N[C@@H](Cc1ccccc1)C(=O)O` gave a pA2 of under 5.
For `CC[C@H](C)[C@H](NC(=O)[C@H](Cc1ccc(OC)cc1)NC(=O)[C@@H](NC(=O)[C@@H](N)CCCN=C(N)N)C(C)C)C(=O)N[C@@H](Cc1c[nH]cn1)C(=O)N1CCCC[C@H]1C(=O)N[C@@H](Cc1ccccc1)C(=O)O`, the pA2 is on record as under 5.
Compound `CC[C@H](C)[C@H](NC(=O)[C@@H]1CCCCN1C(=O)[C@H](Cc1c[nH]cn1)NC(=O)[C@@H](NC(=O)[C@H](Cc1ccc(O)cc1)NC(=O)[C@@H](NC(=O)[C@H](CCCN=C(N)N)NC(=O)C(C)(C)N)C(C)C)[C@@H](C)CC)C(=O)O` returned a pA2 of 7.6.
Turning to `CC[C@H](C)[C@H](NC(=O)[C@H](Cc1ccc(OC)cc1)NC(=O)[C@@H](NC(=O)[C@H](CCCN=C(N)N)NC(=O)CNC)C(C)C)C(=O)N[C@@H](Cc1c[nH]cn1)C(=O)N1CCCC[C@H]1C(=O)N[C@@H](Cc1ccccc1)C(=O)O`, the pA2 stood at 6.5.
`CC[C@H](C)[C@H](NC(=O)[C@@H]1CCN1C(=O)[C@H](Cc1c[nH]cn1)NC(=O)[C@@H](NC(=O)[C@H](Cc1ccc(O)cc1)NC(=O)[C@@H](NC(=O)[C@H](CCCN=C(N)N)NC(=O)C(C)(C)N)C(C)C)[C@@H](C)CC)C(=O)O` registered a pA2 of 7.1.
Compound `CC[C@H](C)[C@H](NC(=O)[C@H](Cc1ccc(OC)cc1)NC(=O)[C@@H](NC(=O)[C@H](CCCN=C(N)N)NC(=O)CNC)C(C)C)C(=O)N[C@@H](Cc1c[nH]cn1)C(=O)N1CC[C@H]1C(=O)N[C@@H](Cc1ccccc1)C(=O)O` yielded a pA2 of 7.4.
The compound `CC[C@H](C)[C@H](NC(=O)[C@@H]1CCCCN1C(=O)[C@H](Cc1c[nH]cn1)NC(=O)[C@@H](NC(=O)[C@H](Cc1ccc(O)cc1)NC(=O)[C@@H](NC(=O)[C@H](CCCN=C(N)N)NC(=O)CNC)C(C)C)[C@@H](C)CC)C(=O)O` had a pA2 of 8.3.
On to `CC[C@H](C)[C@H](NC(=O)[C@@H]1CCN1C(=O)[C@H](Cc1c[nH]cn1)NC(=O)[C@@H](NC(=O)[C@H](Cc1ccc(O)cc1)NC(=O)[C@@H](NC(=O)[C@H](CCCN=C(N)N)NC(=O)CNC)C(C)C)[C@@H](C)CC)C(=O)O`, for which the pA2 is on record as 7.9.
On to `CC[C@H](C)[C@H](NC(=O)[C@H](Cc1ccc(OC)cc1)NC(=O)[C@@H](NC(=O)[C@H](CCCN=C(N)N)NC(=O)CNC)C(C)C)C(=O)N[C@@H](Cc1c[nH]cn1)C(=O)N1CCC[C@H]1C(=O)N[C@@H](Cc1ccccc1)C(=O)O`, for which the pA2 came to 7.7.

In the next assay the target is Angiotensin II receptor (Rattus norvegicus) (UniProt P29089+P25095+P35351). Put plainly: Evaluated for its agonistic activity using rat uterus bioassay in Dawley rats (% of ANG II). The format is functional, tissue-based. Put shortly:
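Defatted uterine horns from diethylstilbestrol-primed virgin Sprague–Dawley rats (150–250 g), suspended under 1-g tension in a 3-mL oxygenated bath (150 mM NaCl, 5.6 mM KCl, 0.18 mM NaHCO3, 1.4 mM glucose, pH 7.0). Isotonic contractions recorded; activity found by matching the response to an equivalent human ANGII response. Values are means of the stated number of experiments.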
Consider `CC[C@H](C)[C@H](NC(=O)[C@H](Cc1ccc(O)cc1)NC(=O)[C@@H](NC(=O)[C@@H](N)CCCN=C(N)N)C(C)C)C(=O)N[C@@H](Cc1c[nH]cn1)C(=O)N1CCC1C(=O)N[C@@H](Cc1ccccc1)C(=O)O` (stereo not given in full), for which the Agonist activity came to 35.
With `CC[C@H](C)[C@H](NC(=O)[C@H](Cc1ccc(O)cc1)NC(=O)[C@@H](NC(=O)[C@H](CCCN=C(N)N)NC(=O)CNC)C(C)C)C(=O)N[C@@H](Cc1c[nH]cn1)C(=O)N1CCC[C@H]1C(=O)N[C@@H](Cc1ccccc1)C(=O)O`, the Agonist activity was 160.
The compound `CC[C@@H](C)[C@H](NC(=O)[C@H]1CCCCN1C(=O)[C@H](Cc1c[nH]cn1)NC(=O)[C@@H](NC(=O)[C@H](Cc1ccc(O)cc1)NC(=O)[C@@H](NC(=O)[C@H](CCCN=C(N)N)NC(=O)CNC)C(C)C)[C@@H](C)CC)C(=O)O` had an Agonist activity of under 0.1.
The compound `CC[C@H](C)[C@H](NC(=O)[C@H](Cc1ccc(O)cc1)NC(=O)[C@@H](NC(=O)[C@H](CCCN=C(N)N)NC(=O)CNC)C(C)C)C(=O)N[C@@H](Cc1c[nH]cn1)C(=O)N1CCCC[C@@H]1C(=O)N[C@@H](Cc1ccccc1)C(=O)O` yielded an Agonist activity of 184.
Consider `CC[C@@H](C)[C@H](NC(=O)C1CCN1C(=O)[C@H](Cc1c[nH]cn1)NC(=O)[C@@H](NC(=O)[C@H](Cc1ccc(O)cc1)NC(=O)[C@@H](NC(=O)[C@H](CCCN=C(N)N)NC(=O)CNC)C(C)C)[C@@H](C)CC)C(=O)O` (stereo not given in full), for which the Agonist activity was under 0.1.
On to `CC[C@H](C)[C@H](NC(=O)[C@H](Cc1ccc(O)cc1)NC(=O)[C@@H](NC(=O)[C@H](CCCN=C(N)N)NC(=O)C(C)(C)N)C(C)C)C(=O)N[C@@H](Cc1c[nH]cn1)C(=O)N1CCCC[C@@H]1C(=O)N[C@@H](Cc1ccccc1)C(=O)O`, for which the Agonist activity is 65.
The compound `CC[C@@H](C)[C@H](NC(=O)C1CCN1C(=O)[C@H](Cc1c[nH]cn1)NC(=O)[C@@H](NC(=O)[C@H](Cc1ccc(O)cc1)NC(=O)[C@@H](NC(=O)[C@H](CCCN=C(N)N)NC(=O)C(C)(C)N)C(C)C)[C@@H](C)CC)C(=O)O` (stereo not given in full) gave an Agonist activity of under 0.1.
Turning to `CC[C@H](C)[C@H](NC(=O)[C@H](Cc1ccc(O)cc1)NC(=O)[C@@H](NC(=O)[C@H](CCCN=C(N)N)NC(=O)CNC)C(C)C)C(=O)N[C@@H](Cc1c[nH]cn1)C(=O)N1CCC1C(=O)N[C@@H](Cc1ccccc1)C(=O)O` (stereo not given in full), the Agonist activity worked out at 98.
`CC[C@H](C)[C@H](NC(=O)[C@H](Cc1ccc(O)cc1)NC(=O)[C@@H](NC(=O)[C@H](CCCN=C(N)N)NC(=O)C(C)(C)N)C(C)C)C(=O)N[C@@H](Cc1c[nH]cn1)C(=O)N1CCC1C(=O)N[C@@H](Cc1ccccc1)C(=O)O` (stereo not given in full) displayed an Agonist activity of 34.
Take `CC[C@H](C)[C@H](NC(=O)[C@@H]1CCCN1C(=O)[C@H](Cc1c[nH]cn1)NC(=O)[C@@H](NC(=O)[C@H](Cc1ccc(O)cc1)NC(=O)[C@@H](NC(=O)[C@H](CCCN=C(N)N)NC(=O)CNC)C(C)C)[C@@H](C)CC)C(=O)O`: the Agonist activity stood at 0.1.
Same read-out and setting: under `CC[C@@H](C)[C@H](NC(=O)[C@H]1CCCCN1C(=O)[C@H](Cc1c[nH]cn1)NC(=O)[C@@H](NC(=O)[C@H](Cc1ccc(O)cc1)NC(=O)[C@@H](NC(=O)[C@H](CCCN=C(N)N)NC(=O)C(C)(C)N)C(C)C)[C@@H](C)CC)C(=O)O` stands under 0.1.
